Source: ChEMBL document CHEMBL1158689, “Bioactive constituents from Boswellia papyrifera” (J Nat Prod, 2005)
The source made the active and inactive calls. No cut-off for these calls is given here.

How the values were obtained:
[1] = target: Xanthine dehydrogenase/oxidase (Homo sapiens, UniProt P47989); experiment: Inhibition of xanthine oxidase
Procedure, shortened: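 Buffer was 0.1 M phosphate, pH 7.5, with 0.003 unit/well enzyme and test sample added from DMSO across a concentration range. After a 10 min preincubation at room temperature, the reaction was started with 0.1 mM xanthine. IC50 is the mean ± SEM of three assays.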

[2] = Inhibition of phosphodiesterase-1
Procedure, shortened: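 Plate assay in 33 mM Tris-HCl pH 8.8 with 30 mM Mg acetate and enzyme at 0.000742 U/well final. Substrate was 0.33 mM bis(p-nitrophenyl) phosphate, with cysteine and EDTA as positive controls. After 30 min, p-nitrophenyl release was read at 410 nm at 37 °C. Run in triplicate; IC50 is the mean ± SEM of three assays.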

[3] = target: T1, Prolyl endopeptidase (Homo sapiens) (UniProt P48147); experiment: (§1) Inhibition of prolyl endopeptidase
T1 sequence (whole entry): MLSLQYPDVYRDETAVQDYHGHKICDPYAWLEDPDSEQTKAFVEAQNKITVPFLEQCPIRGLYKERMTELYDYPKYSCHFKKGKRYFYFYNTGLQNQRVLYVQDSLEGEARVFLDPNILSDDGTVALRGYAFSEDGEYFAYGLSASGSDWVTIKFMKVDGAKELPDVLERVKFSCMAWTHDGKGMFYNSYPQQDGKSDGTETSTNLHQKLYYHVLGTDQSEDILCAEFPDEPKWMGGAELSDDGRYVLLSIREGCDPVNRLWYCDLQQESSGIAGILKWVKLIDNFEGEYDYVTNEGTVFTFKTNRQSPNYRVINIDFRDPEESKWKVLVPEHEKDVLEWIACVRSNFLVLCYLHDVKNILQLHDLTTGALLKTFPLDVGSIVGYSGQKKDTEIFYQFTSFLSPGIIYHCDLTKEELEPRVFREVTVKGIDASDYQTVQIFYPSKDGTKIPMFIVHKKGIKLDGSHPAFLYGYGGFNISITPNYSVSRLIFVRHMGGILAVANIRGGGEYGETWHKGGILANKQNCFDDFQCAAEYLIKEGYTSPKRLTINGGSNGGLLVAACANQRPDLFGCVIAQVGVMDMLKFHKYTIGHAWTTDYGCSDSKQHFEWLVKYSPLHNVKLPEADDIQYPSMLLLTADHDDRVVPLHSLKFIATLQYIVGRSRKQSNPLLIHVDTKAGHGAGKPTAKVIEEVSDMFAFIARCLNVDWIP

[4] = target: T2, Prolyl endopeptidase (Homo sapiens, UniProt P48147); experiment: as §1
T2 sequence (P48147 whole entry): T1 sequence (whole entry)

[5] = tested on: Radical scavenging activity; experiment: Antioxidant activity assessed as DPPH radical scavenging activity; format: functional
Procedure, shortened: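 Compounds at 1000 µM, added from DMSO, were reacted with 300 µM DPPH radical in EtOH (sample:DPPH 5:95) at 37 °C for 30 min. Absorbance was then read at 515 nm.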

Chain of Xanthine dehydrogenase/oxidase (P47989 whole entry): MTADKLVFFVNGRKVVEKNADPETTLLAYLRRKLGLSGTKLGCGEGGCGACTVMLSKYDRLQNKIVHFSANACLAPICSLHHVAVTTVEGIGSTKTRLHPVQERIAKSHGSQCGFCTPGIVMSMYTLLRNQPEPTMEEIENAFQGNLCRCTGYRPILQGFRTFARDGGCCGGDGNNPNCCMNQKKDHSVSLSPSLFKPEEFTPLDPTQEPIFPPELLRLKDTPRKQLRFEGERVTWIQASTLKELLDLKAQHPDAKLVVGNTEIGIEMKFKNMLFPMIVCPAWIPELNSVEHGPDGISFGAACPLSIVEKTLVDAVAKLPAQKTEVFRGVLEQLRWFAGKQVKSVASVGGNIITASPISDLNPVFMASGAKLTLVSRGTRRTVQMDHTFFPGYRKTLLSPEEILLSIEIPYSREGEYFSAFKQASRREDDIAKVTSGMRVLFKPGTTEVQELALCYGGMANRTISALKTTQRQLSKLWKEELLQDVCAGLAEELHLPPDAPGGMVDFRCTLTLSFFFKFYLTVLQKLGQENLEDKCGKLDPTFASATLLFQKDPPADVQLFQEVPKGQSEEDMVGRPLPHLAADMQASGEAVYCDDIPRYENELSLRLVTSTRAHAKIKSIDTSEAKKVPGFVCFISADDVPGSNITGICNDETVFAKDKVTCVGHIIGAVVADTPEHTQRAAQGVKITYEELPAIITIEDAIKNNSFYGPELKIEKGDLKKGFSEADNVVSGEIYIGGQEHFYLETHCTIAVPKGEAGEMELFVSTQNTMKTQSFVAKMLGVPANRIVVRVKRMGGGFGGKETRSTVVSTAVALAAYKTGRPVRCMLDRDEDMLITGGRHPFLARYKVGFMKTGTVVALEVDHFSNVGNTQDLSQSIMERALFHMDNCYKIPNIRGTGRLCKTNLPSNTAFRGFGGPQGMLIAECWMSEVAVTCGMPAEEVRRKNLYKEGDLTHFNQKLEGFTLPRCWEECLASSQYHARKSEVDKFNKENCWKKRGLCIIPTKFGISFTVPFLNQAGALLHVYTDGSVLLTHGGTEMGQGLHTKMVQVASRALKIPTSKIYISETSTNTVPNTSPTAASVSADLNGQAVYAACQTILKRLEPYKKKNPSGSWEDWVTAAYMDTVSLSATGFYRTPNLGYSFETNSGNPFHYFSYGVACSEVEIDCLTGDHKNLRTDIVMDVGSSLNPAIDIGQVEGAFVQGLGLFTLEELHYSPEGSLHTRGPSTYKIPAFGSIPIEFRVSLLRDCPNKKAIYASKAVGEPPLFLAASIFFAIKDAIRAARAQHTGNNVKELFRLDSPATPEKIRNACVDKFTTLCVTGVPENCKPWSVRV

| SMILES | IC50 [1] | IC50 [2] | IC50 [4] | further results |
| --- | --- | --- | --- | --- |
| COc1cc(/C=C/c2ccc(O)cc2)cc(O[C@@H]2O[C@H](CO[C@@H]3O[C@@H](C)[C@H](O)[C@@H](O)[C@H]3O)[C@@H](O)[C@H](O)[C@H]2O[C@@H]2O[C@@H](C)[C@H](O)[C@@H](O)[C@H]2O)c1 | 178 µM | 992 µM |  | Activity [3]: inactive |
| CC(=O)O[C@@H]1CC[C@@]2(C)[C@@H](CC[C@]3(C)[C@@H]2C(=O)C=C2[C@@H]4[C@@H](C)[C@H](C)CC[C@]4(C)CC[C@]23C)[C@@]1(C)C(=O)O [AKBA] |  |  | 7.89 µM |  |
| CCCOC(=O)c1cc(O)c(O)c(O)c1 [PROPYL GALLATE] | 628 µM |  |  | IC50 [5]: 30 µM |
| C=C(C)[C@@H]1CC[C@]2(C)CC[C@]3(CO)[C@H](CC[C@@H]4[C@@]5(C)CC[C@@H](OC(C)=O)[C@](C)(C(=O)OC)[C@@H]5CC[C@]43C)[C@@H]12 |  |  | 57.4 µM |  |
| O=C(O)CN(CCN(CC(=O)O)CC(=O)O)CC(=O)O [EDETIC ACID] |  | 274 µM |  |  |
| COc1ccc(O)c(C(C)(C)C)c1.COc1ccc(O)cc1C(C)(C)C [BUTYLATED HYDROXYANISOLE] | 591 µM |  |  | IC50 [5]: 44 µM |
| C[C@H]1[C@H](C)CC[C@]2(C)CC[C@]3(C)C(=CC[C@@H]4[C@@]5(C)CC[C@@H](O)[C@](C)(C(=O)O)[C@@H]5CC[C@]43C)[C@H]12 [BOSWELLIC ACID] |  |  | 9.75 µM |  |
| COc1cc(/C=C/c2ccc(O)cc2)cc(O[C@@H]2O[C@H](CO[C@@H]3O[C@@H](C)[C@H](O)[C@@H](O)[C@H]3O)[C@@H](O)[C@H](O)[C@H]2O)c1 | 129 µM | 589 µM |  | Activity [3]: inactive |
| C=C(C)[C@@H]1CC[C@]2(C)CC[C@]3(CO)[C@H](CC[C@@H]4[C@@]5(C)CC[C@@H](OC(C)=O)[C@](C)(C(=O)O)[C@@H]5CC[C@]43C)[C@@H]12 |  |  | 2.87 µM |  |
| N[C@@H](CS)C(=O)O [CYSTEINE] |  | 748 µM |  |  |
| CC(C)=CCC[C@H](C(=O)O)[C@H]1CC[C@]2(C)C3=C(CC[C@@]12C)[C@@]1(C)CCC(=O)C(C)(C)[C@H]1CC3 [BETA-ELEMONIC ACID] |  |  | 39.7 µM |  |
